{"data": "Experimental data gathered from unrelated publications", "target": "Calcium/calmodulin-dependent protein kinase type 1G (CAMK1G, Homo sapiens, UniProt Q96NX5)", "note": "Lines come from different studies, so protocols differ."}
{"Compound": "O=C(NCCCN1CCOCC1)c1ccc(Nc2nccc(-c3cc4ccccc4s3)n2)cc1", "test": "binding, competition with immobilised ligand", "setting": "1 µM", "remaining binding": "98%"}
{"Compound": "CN(CCCC(F)(F)F)c1nccc(-c2cnn3ncccc23)n1", "test": "binding", "setting": "1 µM", "remaining binding": "100%"}
{"Compound": "O=C(c1ccc(Nc2ncc(Cl)c(-c3ccc(Cl)s3)n2)cc1)N1CCC(N2CCCC2)CC1", "test": "binding, competition with immobilised ligand", "setting": "1 µM", "remaining binding": "80%"}
{"Compound": "CN(C)c1ncc(F)c(-c2cnn3ncccc23)n1", "test": "binding, competition with immobilised ligand", "setting": "1 µM", "remaining binding": "96%"}
{"Compound": "C[C@@]1(Cc2ccc(C#N)cc2)C(=O)N(c2cc(Cl)cc(Cl)c2)c2ncc(C(=O)NC3(c4nc(C5CCC5)no4)CC3)n21", "test": "cell-free assay, competition with immobilised ligand", "setting": "1 µM", "remaining binding": "100%"}
{"Compound": "N[C@H]1CCN(c2nccc(-c3cnn4ncccc34)n2)C1", "test": "binding, competition with immobilised ligand", "setting": "1 µM", "remaining binding": "93%"}
{"Compound": "O=C(Nc1c[nH]nc1C(=O)NC1CCNCC1)c1cc(F)cc(F)c1", "test": "binding, competition with immobilised ligand", "setting": "1 µM", "remaining binding": "83%"}
{"Compound": "Cc1cnc(Nc2ccc(C(=O)N3CCC(N4CCCC4)CC3)cc2)nc1-c1cc2ccccc2s1", "test": "binding, competition with immobilised ligand", "setting": "1 µM", "remaining binding": "68%"}
{"Compound": "c1cncc(-c2cccc(Nc3nccc(NC4CCCCC4)n3)c2)c1", "test": "binding, competition with immobilised ligand", "setting": "10 µM", "remaining binding": "81%"}
{"Compound": "O=C(NC[C@@H]1[C@H]2CN(C(=O)OCc3cc(C(F)(F)F)cc(C(F)(F)F)c3)C[C@@H]12)c1ccc2[nH]nnc2c1", "test": "cell-free assay, competition with immobilised ligand", "setting": "1 µM", "remaining binding": "100%"}
{"Compound": "C[C@@H](c1ccc(-n2cnc3c(N)ncnc32)cc1)N1CCc2nn(C)c(Cc3ccccc3)c2C1=O", "test": "binding, competition with immobilised ligand", "setting": "0.1 µM", "remaining binding": "95%"}
{"Compound": "CC1CCCN1c1nccc(-c2cnn3ncccc23)n1 (stereo not shown)", "test": "binding, competition with immobilised ligand", "setting": "1 µM", "remaining binding": "100%"}
{"Compound": "CNCc1ccccc1-c1csc([C@H](C)Nc2nc(C)nc3cc(OC)c(OC)cc23)c1", "test": "cell-free assay, competition with immobilised ligand", "setting": "1 µM", "remaining binding": "96%"}
{"Compound": "CN(c1nccc(-c2cnn3ncccc23)n1)C1CC1", "test": "binding", "setting": "1 µM", "remaining binding": "100%"}
{"Compound": "O=C(Nc1ccc(Oc2ccc(F)cc2)cc1)N1CCc2ncccc2[C@H]1c1ccc(F)cc1", "test": "cell-free assay, competition with immobilised ligand", "setting": "1 µM", "remaining binding": "100%"}
{"Compound": "C[C@@H]1CCN(c2nccc(-c3cnn4ncccc34)n2)C1", "test": "binding", "setting": "1 µM", "remaining binding": "91%"}
{"Compound": "COc1cc(-c2cn(C3CCc4c(F)cccc4N(CC(F)(F)F)C3=O)nn2)ccc1-n1cnc(C)c1 (stereo not shown)", "test": "cell-free assay, competition with immobilised ligand", "setting": "1 µM", "remaining binding": "100%"}
{"Compound": "COc1ncc2cc3ccccc3nc2c1C#N", "test": "cell-free assay, competition with immobilised ligand", "setting": "5 µM", "remaining binding": "89%"}
{"Compound": "COc1cnc(Nc2cccc(S(N)(=O)=O)c2)nc1N1CCN(c2ccccc2)C(=O)C1", "test": "binding, competition with immobilised ligand", "setting": "1 µM", "remaining binding": "100%"}
{"Compound": "N#Cc1ccc(Nc2ccc3[nH]c(=O)[nH]c3c2)c(Cl)c1", "test": "cell-free assay, competition with immobilised ligand", "setting": "1 µM", "remaining binding": "100%"}
{"Compound": "COc1cnc(Nc2cccc(S(N)(=O)=O)c2)nc1N1CCN(c2ccccc2)CC1", "test": "binding, competition with immobilised ligand", "setting": "1 µM", "remaining binding": "86%"}
{"Compound": "FC(F)(F)Oc1cccc(-c2cnc3ccc(-c4ccncc4)nn23)c1", "test": "cell-free assay, competition with immobilised ligand", "setting": "5 µM", "remaining binding": "73%"}
